Test results taken from ChEMBL document CHEMBL1132370, “8,11-dihydroxy-6-[(aminoalkyl)amino]-7H-benzo[e]perimidin-7-ones with activity in multidrug-resistant cell lines: synthesis and antitumor evaluation” (J Med Chem, 1999).
Several values for one entry are separate records, joined by “and”; a condition that tells them apart may be missing. Equal entries are not always repeated.

Tests used:
[1] = system: A2780; assay: In vitro Cytotoxic activity of compound in comparison with reference compounds in human cell line A2780; assay type: functional, cell-based
Method in brief: (§1)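 Monolayer lines were used: A2780, A2780/Dx, DU145 and PC3 in RPMI 1640, LoVo and LoVo/Dx in Ham's F-12, and HT29 and HT29/Mx in McCoy's 5A, each with 10% FBS. Drug exposure was 72 h. […] Resistance index = IC50 in resistant / IC50 in sensitive line.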

[2] = system: HT-29; assay: In vitro Cytotoxic activity of compound in comparison with reference compounds in human cell line HT-29; assay type: functional, cell-based; method in brief: as §1
[3] = system: HT-29; assay: Effect of compound as percent survival at dose of 100n g/mL on HT-29 cell line after 72 hours; assay type: functional, Homo sapiens
Method in brief: (§2)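 HT29 or mitoxantrone-resistant HT29/Mx monolayers grown in McCoy's 5A with 10% FBS and 1% 1 M Hepes at 37 °C, 5% CO2. Cells exposed to drug for 72 h. Survival measured by cell counting and given as percent of untreated control.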

[4] = system: HT-29; assay: Percent inhibition at G1 phase of cell cycle at a dose of 100n g/mL after 72 hours of induction in HT-29/Mx cell line; assay type: functional, Homo sapiens
Method in brief: (§3)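 HT29 or HT29/Mx cells were treated for 72 h, then fixed in 70% ice-cold ethanol. Cells were stained with PBS containing 30 μg/mL propidium iodide and 66 units/mL RNase A, and DNA content was measured by flow cytometry on at least 10^4 cells to give G1, S and G2/M fractions.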

[5] = system: HT-29; assay: Percent inhibition at G1 phase of cell cycle at a dose of 10 ng/mL after 72 hours of induction in HT-29/Mx cell line; assay type: functional; conditions: Homo sapiens, HT-29, 72 h; method in brief: as §3
[6] = system: HT-29; assay: Percent inhibition at G2/M phase of cell cycle at a dose of 10 ng/mL after 72 hours of induction in HT-29/Mx cell line; assay type: functional; conditions: Homo sapiens, HT-29, 72 h; method in brief: as §3
[7] = system: HT-29; assay: Effect of compound as percent survival at dose of 10 ng/mL on HT-29/Mx cell line after 72 hours; assay type: functional; conditions: Homo sapiens, HT-29, 72 h; read-out: Survival; method in brief: as §2
[8] = system: HT-29; assay: In vitro Cytotoxic activity of compound in comparison with reference compounds in human cell line HT-29/Mx(RI); assay type: functional, cell-based; method in brief: as §1
[9] = system: HT-29; assay: Percent inhibition at G1 phase of cell cycle at a dose of 100n g/mL after 72 hours of induction in HT-29 cell line; assay type: functional, Homo sapiens; method in brief: as §3
[10] = system: HT-29; assay: Percent inhibition at G2/M phase of cell cycle at a dose of 25 ng/mL after 72 hours of induction in HT-29 cell line; assay type: functional; conditions: Homo sapiens, HT-29, 72 h
Method in brief: (§4)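 HT29 and mitoxantrone-resistant HT29/Mx colon adenocarcinoma monolayers in McCoy's 5A with 10% FBS and 1% 1 M Hepes, 37 °C, 5% CO2. Drug exposure 72 h. Cells then fixed in 70% ice-cold ethanol, washed twice and resuspended in PBS with 30 μg/mL propidium iodide and 66 units/mL RNase A. At least 10^4 cells per sample read for DNA content by flow cytometry. G1/S/G2M fractions reported as percentages.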

[11] = system: HT-29; assay: Percent inhibition at S phase of cell cycle at a dose of 100n g/mL after 72 hours of induction in HT-29 cell line; assay type: functional, Homo sapiens; method in brief: as §4
[12] = system: K562; assay: Compound was tested in vitro for cytotoxicity against MDR cell line K562R (RI) (72 hr exposure to compound); assay type: functional, cell-based; conditions: Homo sapiens, K562, 72 h
Method in brief: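 HL60 or K562R cells were grown in RPMI 1640 with 10% FBS and exposed to drug for 72 h. Growth was measured by Coulter cell counting, and IC50 is the concentration giving 50% growth inhibition (mean of ≥3 experiments ± SEM). Resistance index = IC50 in K562R / IC50 in sensitive K562S.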

[13] = system: LoVo; assay: In vitro Cytotoxic activity of compound in comparison with reference compounds in human cell line LoVo/Dx(RI); assay type: functional, cell-based; method in brief: as §1
[14] = system: LoVo; assay: In vitro Cytotoxic activity of compound in comparison with reference compounds in human cell line LoVo; assay type: functional, cell-based; method in brief: as §1
[15] = system: Mus musculus; assay: In vivo antileukemic activity towards P388 Murine Leukemia at a dose of 1.0 mg/kg, expressed as body weight change; assay type: functional
[16] = system: Mus musculus; assay: In vivo antileukemic activity towards P388 Murine Leukemia at a dose of 10.0 mg/kg, expressed as body weight change; assay type: functional
[17] = system: Mus musculus; assay: In vivo antileukemic activity towards P388 Murine Leukemia at a dose of 20.0 mg/kg, expressed as body weight change; assay type: functional
[18] = system: Mus musculus; assay: In vivo antileukemic activity towards P388 Murine Leukemia at a dose of 22.5 mg/kg, expressed as body weight change; assay type: functional
[19] = system: Mus musculus; assay: In vivo antileukemic activity towards P388 Murine Leukemia at a dose of 30.0 mg/kg, expressed as body weight change; assay type: functional
[20] = system: Mus musculus; assay: In vivo antileukemic activity towards P388 Murine Leukemia at a dose of 1.0 mg/kg; assay type: functional
[21] = system: Mus musculus; assay: Long-term survivors when compound was tested for in vivo antileukemic activity towards P388 Murine Leukemia at dose of 1.0 mg/kg tested in 12 animals; assay type: functional
[22] = system: Mus musculus; assay: In vivo antileukemic activity towards P388 Murine Leukemia at a dose of 22.5 mg/kg; assay type: functional
[23] = system: Mus musculus; assay: In vivo antileukemic activity towards P388 Murine Leukemia at a dose of 5.0 mg/kg; assay type: functional
[24] = system: Mus musculus; assay: Toxic deaths at dose of 10 mg/kg (i.v.) to nude mice bearing sc Human ovarian carcinoma Xenografts tested in 4 animals; assay type: functional; conditions: route intravenous
Method in brief: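 Tumor fragments of A2780, A2780/Dx or HT29/Mx grafted sc in both flanks of Swiss athymic nude mice, 4–5 mice per group. Drug given iv once weekly on 3 days: days 4, 11, 18 (A2780, HT29/Mx) or days 7, 14, 21 (A2780/Dx). Dosing started at mean tumor volume 80–100 mm3. Toxic deaths recorded as deaths/total mice.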

[25] = system: Mus musculus; assay: Long-term survivors when compound was tested for in vivo antileukemic activity towards P388 Murine Leukemia at dose of 5.0 mg/kg tested in 18 animals; assay type: functional
[26] = system: Mus musculus; assay: Tumor volume inhibition administered iv at a dose of 14 mg/kg to nude mice bearing sc Human HT-29/Mx Xenografts; assay type: functional
Method in brief: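 Swiss nude athymic mice carrying tumor fragments grafted sc in both flanks, 4–5 mice (8–10 tumors) per group. Tumor lines kept by sc passage. Dosing iv once weekly for 3 doses, starting at mean tumor volume ca. 80–100 mm3 (A2780, HT29/Mx: days 4, 11, 18; A2780/Dx: days 7, 14, 21). Diameters measured twice weekly; TV = d²×D/2. %TVI treated vs control assessed 3–10 days after last dose.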

[27] = system: Mus musculus; assay: Antileukemic activity expressed as number of toxic deaths/total number of mice at dose 22.5 mg/kg tested in 6 animals; assay type: functional
[28] = system: HT-29; assay: Percent inhibition at G2/M phase of cell cycle at a dose of 100n g/mL after 72 hours of induction in HT-29/Mx cell line; assay type: functional, Homo sapiens; method in brief: as §3
[29] = system: HT-29; assay: Effect of compound as percent survival at dose of 25 ng/mL on HT-29 cell line after 72 hours; assay type: functional; conditions: Homo sapiens, HT-29, 72 h; read-out: Survival; method in brief: as §2
[30] = system: K562; assay: Compound was tested in vitro for cytotoxicity against sensitive cell line K562S (72 hr exposure to compound); conditions: Homo sapiens, K562, 72 h

CN(C)CCNc1ccc2ncnc3c2c1C(=O)c1c(O)ccc(O)c1-3
IC50 [1]: 8.3 nM | IC50 [2]: 49.1 nM | Survival [3]: 20% | Inhibition [4]: 25% | inhibition at 0.01 µg/mL [5]: 63% | inhibition at 0.01 µg/mL [6]: 30% | viability at 0.01 µg/mL [7]: 100% | IC50 [8]: 56.9 nM | Inhibition [9]: 23% | inhibition at 0.025 µg/mL [10]: 29% | Inhibition [11]: 21% | IC50 [12]: 10.4 nM | IC50 [13]: 12.7 nM | IC50 [14]: 11.1 nM | Body weight change [15]: 1.05 BWC | Body weight change [16]: 0.98 BWC | Body weight change [17]: 0.9 BWC and 0.94 BWC | Body weight change [18]: 0.88 BWC | Body weight change [19]: 0.88 BWC | T/C (ratio of treated to control) [20]: 118% | LTS [21]: 0 | T/C (ratio of treated to control) [22]: 215% | T/C (ratio of treated to control) [23]: 147% and 167% | Toxic deaths [24]: 0 | LTS [25]: 1 | TVI [26]: 7% | Toxic deaths [27]: 1 | Inhibition [28]: 58% | viability at 0.025 µg/mL [29]: 53% | IC50 [30]: 5.56 nM
